In ChEMBL document CHEMBL2150981, “Discovery and optimization of benzotriazine di-N-oxides targeting replicating and nonreplicating Mycobacterium tuberculosis” (J Med Chem, 2012):
In brackets after ≈: the same amount, converted by molar mass.

Key:
[1] = system: Mycobacterium tuberculosis; assay: Antitubercular activity against Mycobacterium tuberculosis H37Rv isolate SRI after 5 days by resazurin-based microplate assay; format: functional; settings: 120 h
[2] = system: Mycobacterium tuberculosis; assay: Antitubercular activity against Mycobacterium tuberculosis H37Rv isolate ITR after 7 days by luminescence spectrometry; format: functional; settings: 168 h
[3] = system: Mycobacterium tuberculosis; assay: Antitubercular activity against Mycobacterium tuberculosis H37Rv incubated for 10 days in anaerobic condition followed by 48 hrs incubation in aerobic condition by LORA assay; format: functional
[4] = system: Vero; assay: (§1) Cytotoxicity against african green monkey Vero cells after 72 hrs by CellTiterGlo assay; settings: chlorocebus sabaeus, vero, 72 h
[5] = Selectivity index, ratio of CC50 for Vero cells to MIC90 for Mycobacterium tuberculosis H37Rv isolate SRI; format: functional
[6] = system: Mycobacterium tuberculosis; assay: Antitubercular activity against p-amino-salicyclic acid-resistant Mycobacterium tuberculosis ATCC 35821 after 5 days by resazurin-based microplate assay; format: functional; settings: ATCC 35821, 120 h
Summary of the method: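 Mid-log cultures grown in 7H9 with glycerol, Tween-80 and ADC. Compounds in DMSO were tested two-fold from […] against ~10^5 CFU/mL, 37°C for 5 d. Resazurin was then added for a further 2 d, and fluorescence read at ex 530/em 590 with visual confirmation. MIC was the lowest concentration inhibiting 90% of growth. Final DMSO 0.625%; two-fold variation taken as assay error.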

[7] = as §1; settings: chlorocebus sabaeus, Vero cells

Row | SMILES | MIC90 [1] [µg/mL] | MIC90 [2] [µg/mL] | MIC90 [3] [µg/mL] | CC50 [4] [µg/mL] | Selectivity Index [5] | MIC90 [6] [µg/mL] | CC50 at 72 h [7] [µg/mL]
1 | NNC(=O)c1ccncc1 [ISONIAZID] | 0.06 (≈ 0.438 µM) | 0.091 (≈ 0.664 µM) | > 20 | > 50 | >830 |  | 
2 | O=S1(=O)CCN(c2n[n+]([O-])c3cc4c(cc3[n+]2[O-])CCC4)CC1 | 5 (≈ 14.9 µM) | 15 (≈ 44.6 µM) | 30 (≈ 89.2 µM) | 17 (≈ 50.5 µM) | 3.4 |  | 
3 | CCN(CC)c1n[n+]([O-])c2ccccc2[n+]1[O-] | 0.31 (≈ 1.32 µM) | 0.46 (≈ 1.96 µM) | 1.3 (≈ 5.55 µM) | 12 (≈ 51.2 µM) | 40 |  | 
4 | Cc1cccc2c1[n+]([O-])c(NC1CCCC1)n[n+]2[O-] | 0.31 (≈ 1.19 µM) | 0.43 (≈ 1.65 µM) | 0.27 (≈ 1.04 µM) | 3.7 (≈ 14.2 µM) | 12 |  | 
5 | [O-][n+]1nc(NC2CCCCCC2)[n+]([O-])c2ccccc21 | 2.5 (≈ 9.11 µM) | 1.6 (≈ 5.83 µM) | 0.5 (≈ 1.82 µM) | 7.9 (≈ 28.8 µM) | 3.2 |  | 
6 | CN(C)c1n[n+]([O-])c2cc3c(cc2[n+]1[O-])CCC3 | 0.62 (≈ 2.52 µM) | 0.3 (≈ 1.22 µM) | 1.5 (≈ 6.09 µM) | 24 (≈ 97.5 µM) | 13 | 0.15 (≈ 0.609 µM) | 
7 | [O-][n+]1nc(NC2CCC2)[n+]([O-])c2ccc(Br)cc21 | 0.15 (≈ 0.482 µM) | 0.46 (≈ 1.48 µM) | 0.41 (≈ 1.32 µM) | 3.8 (≈ 12.2 µM) | 24 |  | 
8 | [O-][n+]1nc(N[C@@H]2C[C@H]3CC[C@@H]2C3)[n+]([O-])c2cc3c(cc21)CCC3 | 1.2 (≈ 3.84 µM) | 0.93 (≈ 2.98 µM) | 0.36 (≈ 1.15 µM) | > 50 | >41 |  | 
9 | CC(C)(C)Nc1n[n+]([O-])c2ccccc2[n+]1[O-] | 1.2 (≈ 5.12 µM) | 1.9 (≈ 8.11 µM) | 0.82 (≈ 3.5 µM) | 8 (≈ 34.2 µM) | 6.4 | 1.2 (≈ 5.12 µM) | 
10 | [O-][n+]1nc(N[C@@H]2C[C@H]3CC[C@@H]2C3)[n+]([O-])c2ccccc21 | 0.62 (≈ 2.28 µM) | 0.6 (≈ 2.2 µM) | 0.42 (≈ 1.54 µM) | 3.4 (≈ 12.5 µM) | 5.5 |  | 
11 | [O-][n+]1nc(NC2CCC2)[n+]([O-])c2ccc(F)cc21 | 0.31 (≈ 1.24 µM) | 0.4 (≈ 1.6 µM) | 0.88 (≈ 3.52 µM) | 1.6 (≈ 6.39 µM) | 10 |  | 
12 | CN(Cc1ccccc1)c1n[n+]([O-])c2cc3c(cc2[n+]1[O-])CCC3 | 0.31 (≈ 0.962 µM) | 0.15 (≈ 0.465 µM) | 0.41 (≈ 1.27 µM) | 17 (≈ 52.7 µM) | 53 | 0.07 (≈ 0.217 µM) | 
13 | CC1CCCCN1c1n[n+]([O-])c2cc3c(cc2[n+]1[O-])CCC3 (configuration not stated) | 1.2 (≈ 4 µM) | 0.66 (≈ 2.2 µM) | 0.47 (≈ 1.56 µM) | > 50 | >40 | 0.62 (≈ 2.06 µM) | 
14 | CCNc1n[n+]([O-])c2cc(C)c(OC)cc2[n+]1[O-] |  | 3.5 (≈ 14 µM) | 2.5 (≈ 9.99 µM) | > 100 | >40 | 1.2 (≈ 4.8 µM) | 
15 | [O-][n+]1nc(N2CCCC2)[n+]([O-])c2ccccc21 | 0.31 (≈ 1.33 µM) |  |  | 17 (≈ 73.2 µM) | 56 | 0.62 (≈ 2.67 µM) | 
16 | C[C@@H](Nc1n[n+]([O-])c2ccccc2[n+]1[O-])C1CCCCC1 | 1.2 (≈ 4.16 µM) | 0.92 (≈ 3.19 µM) | 0.36 (≈ 1.25 µM) | 8.9 (≈ 30.9 µM) | 7.1 |  | 
17 | CSc1c(C)[n+]([O-])c2ccccc2[n+]1[O-] | 10 (≈ 45 µM) | 28 (≈ 126 µM) | 9.4 (≈ 42.3 µM) | > 16 | >1.6 |  | 
18 | COCC(C)Nc1n[n+]([O-])c2cc(Cl)ccc2[n+]1[O-] (configuration not stated) | 1.2 (≈ 4.21 µM) | 1.4 (≈ 4.92 µM) | 0.78 (≈ 2.74 µM) |  | 2.1 |  | 2.6 (≈ 9.13 µM)
19 | Cc1cccc2c1[n+]([O-])c(NC1CCC1)n[n+]2[O-] | 0.31 (≈ 1.26 µM) | 0.47 (≈ 1.91 µM) | 0.43 (≈ 1.75 µM) | 22 (≈ 89.3 µM) | 70 |  | 
20 | CCNc1n[n+]([O-])c2cc(Br)ccc2[n+]1[O-] | 0.62 (≈ 2.17 µM) | 0.49 (≈ 1.72 µM) | 0.46 (≈ 1.61 µM) | 4.2 (≈ 14.7 µM) | 6.7 |  | 
21 | [O-][n+]1nc(NC2CCCC2)[n+]([O-])c2ccccc21 | 2.5 (≈ 10.2 µM) | 3.6 (≈ 14.6 µM) | 0.68 (≈ 2.76 µM) | 10 (≈ 40.6 µM) | 4.2 |  | 
22 | CS(=O)(=O)N1CCN(c2n[n+]([O-])c3cc4c(cc3[n+]2[O-])CCC4)CC1 | 5 (≈ 13.7 µM) | 13 (≈ 35.6 µM) | 15 (≈ 41 µM) | > 50 | >10 |  | 

Row | SMILES | MIC90 [1] [µg/mL] | MIC90 [2] [µg/mL] | MIC90 [3] [µg/mL] | CC50 [4] [µg/mL] | Selectivity Index [5] | MIC90 [6] [µg/mL] | CC50 at 72 h [7] [µg/mL]
23 | CC(C)(C)C1CCC(Nc2n[n+]([O-])c3ccccc3[n+]2[O-])CC1 (configuration not stated) | 0.62 (≈ 1.96 µM) | 0.22 (≈ 0.695 µM) | < 0.12 | 2.3 (≈ 7.27 µM) | 3.7 |  | 
24 | COCC(C)Nc1n[n+]([O-])c2cc(F)ccc2[n+]1[O-] (configuration not stated) | 5 (≈ 18.6 µM) | 2 (≈ 7.46 µM) | 1.9 (≈ 7.08 µM) |  | 1.3 |  | 6.3 (≈ 23.5 µM)
25 | [O-][n+]1nc(NC2CCCCC2)[n+]([O-])c2ccccc21 | 2.5 (≈ 9.6 µM) | 3.8 (≈ 14.6 µM) | 0.75 (≈ 2.88 µM) | 8.9 (≈ 34.2 µM) | 3.6 |  | 
26 | COCCNC(=O)c1ccc2c(c1)[n+]([O-])c(C(C)=O)c(C)[n+]2[O-] | 10 (≈ 31.3 µM) | 27 (≈ 84.6 µM) | > 32 | > 16 | >1.6 |  | 
27 | [O-][n+]1nc(N2CCCCC2)[n+]([O-])c2cc3c(cc21)CCC3 | 0.62 (≈ 2.17 µM) | 0.4 (≈ 1.4 µM) | 0.49 (≈ 1.71 µM) | 21 (≈ 73.3 µM) | 13 | 0.31 (≈ 1.08 µM) | 
28 | [O-][n+]1nc(NC2CCCC2)[n+]([O-])c2ccc(F)cc21 | 0.31 (≈ 1.17 µM) | 0.33 (≈ 1.25 µM) | 0.34 (≈ 1.29 µM) | 2.3 (≈ 8.7 µM) | 7.3 |  | 
29 | [H][C@]12C[C@]3([H])C[C@]([H])(C1)[C@H](Nc1n[n+]([O-])c4ccccc4[n+]1[O-])[C@]([H])(C2)C3 | 2.5 (≈ 8 µM) | 1.9 (≈ 6.08 µM) | 2.3 (≈ 7.36 µM) | 7.3 (≈ 23.4 µM) | 2.9 |  | 
30 | [O-][n+]1nc(NC2CCCCC2)[n+]([O-])c2ccc(Cl)cc21 | 0.62 (≈ 2.1 µM) | 0.94 (≈ 3.19 µM) | 0.63 (≈ 2.14 µM) | 2.6 (≈ 8.82 µM) | 4.2 |  | 
31 | [O-][n+]1nc(N2CCOCC2)[n+]([O-])c2ccccc21 | 2.5 (≈ 10.1 µM) | 3.7 (≈ 14.9 µM) | 19 (≈ 76.5 µM) | 5.4 (≈ 21.8 µM) | 2.2 |  | 
32 | CC(C)CCC(C)Nc1n[n+]([O-])c2ccccc2[n+]1[O-] (configuration not stated) | 1.2 (≈ 4.34 µM) | 0.52 (≈ 1.88 µM) | 0.38 (≈ 1.38 µM) | 4.1 (≈ 14.8 µM) | 3.3 |  | 
33 | [O-][n+]1nc(NC2CC2)[n+]([O-])c2ccc(Cl)cc21 | 0.62 (≈ 2.45 µM) | 0.21 (≈ 0.831 µM) | 0.22 (≈ 0.871 µM) | 1.3 (≈ 5.15 µM) | 2.2 |  | 
34 | CCNc1n[n+]([O-])c2cccc(C)c2[n+]1[O-] | 0.62 (≈ 2.82 µM) | 0.51 (≈ 2.32 µM) | 0.48 (≈ 2.18 µM) | 22 (≈ 99.9 µM) | 36 | 0.31 (≈ 1.41 µM) | 
35 | [O-][n+]1nc(NC2CCCC2)[n+]([O-])c2ccc(Br)cc21 | 0.15 (≈ 0.461 µM) | 0.35 (≈ 1.08 µM) | 0.46 (≈ 1.41 µM) | 18 (≈ 55.4 µM) | 110 |  | 
36 | CC(=O)Nc1cc(/C=C\c2ccc([N+](=O)[O-])o2)ns1 | 0.98 (≈ 3.51 µM) | 3.8 (≈ 13.6 µM) | 3.7 (≈ 13.2 µM) | > 50 | >50 |  | 
37 | CN(CCc1ccccc1)c1n[n+]([O-])c2cc3c(cc2[n+]1[O-])CCC3 | 0.31 (≈ 0.922 µM) | 0.24 (≈ 0.713 µM) | 0.44 (≈ 1.31 µM) | 40 (≈ 119 µM) | 130 | 0.15 (≈ 0.446 µM) | 
38 | [O-][n+]1nc(NC2CCC2)[n+]([O-])c2cc3c(cc21)CCC3 | 0.62 (≈ 2.28 µM) | 0.96 (≈ 3.53 µM) | 0.44 (≈ 1.62 µM) | 34 (≈ 125 µM) | 54 | 0.62 (≈ 2.28 µM) | 
39 | CCc1n[n+]([O-])c2ccccc2[n+]1[O-] | 5 (≈ 26.2 µM) | 3.7 (≈ 19.4 µM) | 0.97 (≈ 5.07 µM) | 38 (≈ 199 µM) | 7.6 |  | 
40 | [O-][n+]1nc(NC2CCC2)[n+]([O-])c2ccccc21 | 1.2 (≈ 5.17 µM) | 0.94 (≈ 4.05 µM) | 0.84 (≈ 3.62 µM) | 8.9 (≈ 38.3 µM) | 7.1 |  | 
41 | COc1ccc2c(c1)[n+]([O-])nc(N[C@@H]1C[C@H]3CC[C@@H]1C3)[n+]2[O-] | 0.62 (≈ 2.05 µM) | 0.97 (≈ 3.21 µM) | 1.6 (≈ 5.29 µM) | > 50 | >80 |  | 
42 | CCNc1n[n+]([O-])c2cc(F)ccc2[n+]1[O-] | 0.62 (≈ 2.77 µM) | 0.35 (≈ 1.56 µM) | 0.75 (≈ 3.35 µM) | 4.6 (≈ 20.5 µM) | 7.3 |  | 
43 | COc1cc2c(cc1C)[n+]([O-])nc(NC1CCC1)[n+]2[O-] | 2.5 (≈ 9.05 µM) | 5.1 (≈ 18.5 µM) | 2.9 (≈ 10.5 µM) | > 50 | >20 |  | 
44 | [O-][n+]1nc(NC2CC2)[n+]([O-])c2ccc(F)cc21 | 0.31 (≈ 1.31 µM) | 0.93 (≈ 3.94 µM) | 3.5 (≈ 14.8 µM) | 1.3 (≈ 5.5 µM) | 2.2 |  | 
